Measured values published in ChEMBL document CHEMBL4613286, “Developing Cyclic Opioid Analogues: Fluorescently Labeled Bioconjugates of Biphalin” (ACS Med Chem Lett, 2020).

Experiments:
[1] = target: T1, Kappa-type opioid receptor (Homo sapiens, UniProt P41145); assay: Displacement of [3H]diprenorphine human kappa opioid receptor expressed in CHO cell membranes after 1 hr by micro beta2 scintillation counting method
In short: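 Membranes (20–25 μg protein) from CHO cells expressing human DOR or KOR were incubated 1 h at rt with concentration curves of compound and fixed 3H-diprenorphine (1.2–4.6 nM). Incubations ended by rapid GF/B filtration, then scintillation counted. […] Ki from one-site competition fit using the radioligand KD measured in each cell line. Mean ± SEM, N = 3.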

[2] = target: T2, Delta-type opioid receptor (Homo sapiens, UniProt P41143); assay: Agonist activity at human DOR expressed in CHO cell membranes after 1 hr by [35S]GTPgammaS binding assay relative to SNC80; assay type: functional
T2 sequence (P41143 whole entry): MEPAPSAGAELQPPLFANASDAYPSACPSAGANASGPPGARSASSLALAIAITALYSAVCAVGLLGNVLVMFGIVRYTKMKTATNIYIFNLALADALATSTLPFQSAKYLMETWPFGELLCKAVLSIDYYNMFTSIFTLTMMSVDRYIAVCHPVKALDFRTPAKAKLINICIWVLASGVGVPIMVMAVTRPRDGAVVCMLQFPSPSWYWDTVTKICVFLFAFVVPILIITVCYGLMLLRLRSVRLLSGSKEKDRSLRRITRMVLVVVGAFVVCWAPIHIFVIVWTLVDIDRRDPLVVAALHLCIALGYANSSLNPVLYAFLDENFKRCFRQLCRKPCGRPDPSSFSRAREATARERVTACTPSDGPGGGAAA
In short: (§1)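 Membranes (15 μg protein) from CHO cells stably expressing human DOR, MOR or KOR, grown in DMEM/F12 with 10% heat-inactivated FBS and G418 selection. Concentration curves of agonist incubated with 0.1 nM 35S-GTPγS for 1 h at 30 °C, then filtered and scintillation counted. […] EC50 and Emax from 3-parameter fit, Hill slope fixed at 1. Mean ± SEM, N = 3.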

Homo sapiens = species: Homo sapiens; assay: Selectivity index, ratio of Ki for displacement of [3H]diprenorphine human mu opioid receptor expressed in CHO cell membranes to Ki for displacement of [3H]diprenorphine human delta opioid receptor expressed in CHO cell membranes
[3] = target: T2, Delta-type opioid receptor; assay: Displacement of [3H]diprenorphine human delta opioid receptor expressed in CHO cell membranes after 1 hr by micro beta2 scintillation counting method
Mu-type opioid receptor [4] = target: T3, Mu-type opioid receptor (Homo sapiens, UniProt P35372); assay: Agonist activity at human MOR expressed in CHO cell membranes after 1 hr by [35S]GTPgammaS binding assay relative to DAMGO; assay type: functional; in short: as §1
T3 sequence (P35372 whole entry): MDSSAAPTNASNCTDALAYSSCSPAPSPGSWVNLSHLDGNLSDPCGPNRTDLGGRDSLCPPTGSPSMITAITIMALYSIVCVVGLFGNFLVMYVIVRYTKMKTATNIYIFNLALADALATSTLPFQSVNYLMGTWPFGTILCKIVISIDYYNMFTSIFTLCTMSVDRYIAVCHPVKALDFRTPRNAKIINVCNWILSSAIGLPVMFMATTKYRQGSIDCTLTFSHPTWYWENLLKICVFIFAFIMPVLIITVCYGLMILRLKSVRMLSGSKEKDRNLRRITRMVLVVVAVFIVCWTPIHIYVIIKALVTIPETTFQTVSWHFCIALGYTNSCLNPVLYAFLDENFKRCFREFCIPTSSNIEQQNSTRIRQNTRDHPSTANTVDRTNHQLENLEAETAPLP

[5] = target: T2, Delta-type opioid receptor; assay: Agonist activity at human DOR expressed in CHO cell membranes after 1 hr by [35S]GTPgammaS binding assay; assay type: functional; in short: as §1
Mu-type opioid receptor [6] = target: T3, Mu-type opioid receptor; assay: Agonist activity at human MOR expressed in CHO cell membranes after 1 hr by [35S]GTPgammaS binding assay; assay type: functional
In short: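 Membranes (15 μg protein) from CHO cells stably expressing human DOR, MOR or KOR, grown in DMEM/F12 with 10% heat-inactivated FBS and G418 selection. Concentration curves of agonist incubated with 0.1 nM 35S-GTPγS for 1 h at 30 °C, then filtered and scintillation counted. EC50 and Emax from 3-parameter fit, Hill slope fixed at 1. Mean ± SEM, N = 3.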

[7] = target: T1, Kappa-type opioid receptor; assay: Agonist activity at human KOR expressed in CHO cell membranes after 1 hr by [35S]GTPgammaS binding assay relative to U50,488; assay type: functional; in short: as §1
Mu-type opioid receptor [8] = target: T3, Mu-type opioid receptor; assay: Displacement of [3H]diprenorphine human MOR expressed in CHO cell membranes after 1 hr by micro beta2 scintillation counting method; assay type: cell-based
[9] = target: T1, Kappa-type opioid receptor; assay: Agonist activity at human KOR expressed in CHO cell membranes after 1 hr by [35S]GTPgammaS binding assay; assay type: functional; in short: as §1

T1 sequence (P41145 whole entry): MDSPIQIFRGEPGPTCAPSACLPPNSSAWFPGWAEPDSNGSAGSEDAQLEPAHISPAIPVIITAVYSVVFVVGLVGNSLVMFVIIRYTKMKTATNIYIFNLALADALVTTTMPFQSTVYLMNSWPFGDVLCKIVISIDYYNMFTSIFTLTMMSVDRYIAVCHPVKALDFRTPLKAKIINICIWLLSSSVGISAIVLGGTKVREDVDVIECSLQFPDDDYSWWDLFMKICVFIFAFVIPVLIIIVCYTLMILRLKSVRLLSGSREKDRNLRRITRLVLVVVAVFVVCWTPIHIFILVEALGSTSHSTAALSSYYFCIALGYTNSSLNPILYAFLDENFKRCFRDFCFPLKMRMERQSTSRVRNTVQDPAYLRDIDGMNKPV

SMILES | Ki [1] | Emax [2] | Ratio Ki (Homo sapiens) | Ki [3] | Emax (Mu-type opioid receptor [4]) | EC50 [5] | EC50 (Mu-type opioid receptor [6]) | Emax [7] | Ki (Mu-type opioid receptor [8]) | EC50 [9]
Cc1cc(=O)oc2cc(NC(=O)CCN3C(=O)C4=C(SC[C@@H](NC(=O)[C@@H](N)Cc5ccc(O)cc5)C(=O)NCC(=O)N[C@@H](Cc5ccccc5)C(=O)NNC(=O)[C@H](Cc5ccccc5)NC(=O)CNC(=O)[C@H](NC(=O)[C@@H](N)Cc5ccc(O)cc5)CS4)C3=O)ccc12 | > 3.33 µM | 62% | 5 to 8 | 0.098 µM | 120% | 0.25 µM | 0.27 µM | 60% | 0.51 µM | 1 µM
CN(C)c1cccc2c(S(=O)(=O)NCCN3C(=O)C4=C(SC[C@@H](NC(=O)[C@@H](N)Cc5ccc(O)cc5)C(=O)NCC(=O)N[C@@H](Cc5ccccc5)C(=O)NNC(=O)[C@H](Cc5ccccc5)NC(=O)CNC(=O)[C@H](NC(=O)[C@@H](N)Cc5ccc(O)cc5)CS4)C3=O)cccc12 | > 3.33 µM | 47% | 5 to 8 | 0.015 µM | 79% | 0.04 µM | 0.021 µM | 46% | 0.091 µM | 0.46 µM
Cc1cc(=O)oc2ccc(N3C(=O)C4=C(SC[C@@H](NC(=O)[C@@H](N)Cc5ccc(O)cc5)C(=O)NCC(=O)N[C@@H](Cc5ccccc5)C(=O)NNC(=O)[C@H](Cc5ccccc5)NC(=O)CNC(=O)[C@H](NC(=O)[C@@H](N)Cc5ccc(O)cc5)CS4)C3=O)cc12 | > 3.33 µM | 55% | 5 to 8 | 0.12 µM | 80% | 0.19 µM | 0.29 µM | 50% | 0.79 µM | 4.1 µM
